Screening results as filed in PubChem BioAssay.
KCNK9 inh – inhibitors of human KCNK9 two-pore domain potassium channel; B-score at 10 µM; actives 1.2% (n = 310,000); AID 488922; Q9NPC2; HEK293 KCNK9, FluxOR thallium flux fluorescence; hits give low values;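 active = ratio B-score over 3 SD below the library mean, with starting fluorescence within 5 SD of its mean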;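 also: negative B-score means less thallium flux so channel inhibition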
KCNQ1 pot – potentiators or activators of human KCNQ1 potassium channel; B-score at 10 µM; P51787; CHO-K1 KCNQ1, thallium flux FluxOR fluorescence; hits give high values; actives 0.35% (n = 310,000); AID 2648;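 active = fluorescence ratio B-score, a plate-corrected score, at least three library SD, with initial intensity B-score within 5 SD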
Target sequence (P51787 whole entry, looked up): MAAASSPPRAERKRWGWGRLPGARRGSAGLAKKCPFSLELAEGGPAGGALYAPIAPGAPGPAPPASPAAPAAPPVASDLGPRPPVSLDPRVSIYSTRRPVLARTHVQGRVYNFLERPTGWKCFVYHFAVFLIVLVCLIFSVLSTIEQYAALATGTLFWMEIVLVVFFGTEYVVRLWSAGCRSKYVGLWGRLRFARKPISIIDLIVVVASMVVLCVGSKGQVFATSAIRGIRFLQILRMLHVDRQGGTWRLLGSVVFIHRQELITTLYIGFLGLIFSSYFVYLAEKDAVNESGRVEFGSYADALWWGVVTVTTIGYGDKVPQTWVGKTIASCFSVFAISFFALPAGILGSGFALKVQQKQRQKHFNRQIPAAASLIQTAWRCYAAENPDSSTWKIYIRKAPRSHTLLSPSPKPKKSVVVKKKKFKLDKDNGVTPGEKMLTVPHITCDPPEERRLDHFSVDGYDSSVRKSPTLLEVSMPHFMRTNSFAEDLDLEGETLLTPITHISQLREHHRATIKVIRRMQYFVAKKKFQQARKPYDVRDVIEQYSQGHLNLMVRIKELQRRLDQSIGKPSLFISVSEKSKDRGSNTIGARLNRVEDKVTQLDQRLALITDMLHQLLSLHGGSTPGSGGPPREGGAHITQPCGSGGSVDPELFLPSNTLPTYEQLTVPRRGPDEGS
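assay system = CHO-K1 cells stably expressing KCNQ1 | medium = assay buffer, equal DMSO in all wells | timing = 37 °C overnight plating, 90-min dark dye load, 20-min compound pretreatment | measured by = kinetic FluxOR thallium fluorescence, 10-s 1-Hz baseline, 110-s post-stimulus read | measure = fluorescence change relative to baseline, converted to B score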
hERG protect – shields human hERG channel from block by proarrhythmic agents | CHO-hERG, FluxOR thallium flux, dofetilide IC70 present | activation (rescue from dofetilide block), less the hit threshold, % at 10 µM | actives 0.51% (n = 310,000);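 active = activation above the mean of controls blocked by dofetilide plus 5 SD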;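 also: thallium influx through hERG after potassium depolarization seen as dye fluorescence rise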
KCNQ1 block – human KCNQ1 channel inhibition | P51787 | CHO-K1 KCNQ1, FluxOR thallium flux fluorescence; hits give high values | actives 1.3% (n = 310,000) | B-score at 10 µM;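 active = compounds whose thallium flux B-score, printed positive for inhibition, exceeds three library SD while starting fluorescence stays within three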;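 also: channel opened by potassium depolarization with thallium stimulus after 20 min compound exposure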
KCNK3 block – human KCNK3 channel inhibition, primary screen; CHO-KCNK3 thallium flux, FluxOR fluorescence; hits give low values; B-score at 10 µM; actives 0.84% (n = 340,000);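 active = B-score under library mean minus 4 SD, starting fluorescence ratio at most library mean plus 5 SD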;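 also: more negative B-score means stronger inhibition of thallium flux through KCNK3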
KCNK9 inh conf – confirmation of human KCNK9 potassium channel inhibitors; shares compounds with KCNK9 inh; actives 43% (n = 4,900); AID 492992; HEK293 KCNK9 cells, FluxOR thallium flux fluorescence; inhibition, % at 10 µM;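 active = thallium signal inhibited by more than 5 SD of the compound-free buffer control wells, on both duplicate plates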
Kir21 sel – mouse Kir2.1 off-target activity of KCNK9 modulators; shares compounds with KCNK9 inh; Kir2.1 cells, FluxOR thallium flux fluorescence; inhibition, % at 10 µM; actives 4% (n = 4,900);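 active = thallium signal drop more than 5 SD beyond the mean of the no-compound control wells, seen in both duplicate plates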;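 also: signal is fluorescence rise after thallium addition divided by baseline fluorescence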
HEK293 Tl ctr – non-induced cell nonspecific activity of KCNK9 modulators; inhibition, % at 10 µM; actives 40% (n = 4,900); non-induced KCNK9-HEK293, FluxOR thallium flux; AID 492997; shares compounds with KCNK9 inh;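 active = thallium signal drop beyond 5 SD of the untreated control mean, on both duplicate plates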
A number is an active result. Compounds with a hit are over-represented: about 3.1% of the library has one in this group of screens.

How did CN(C)S(=O)(=O)c1ccc(N2CCCC2)c(C(=O)Nc2ccccc2Br)c1 do in these assays?
KCNK9 inh: inactive; KCNQ1 pot: inactive; hERG protect: inactive; KCNQ1 block: inactive; KCNK3 block: inactive; KCNK9 inh conf: inactive; Kir21 sel: inactive; HEK293 Tl ctr: inactive

Results for COc1ccc(C)cc1NC(=O)CC(O)(C(F)(F)F)C(F)(F)F ?
KCNK9 inh: -9.6; KCNQ1 pot: inactive; hERG protect: inactive; KCNQ1 block: inactive; KCNK3 block: inactive; KCNK9 inh conf: inactive; Kir21 sel: inactive; HEK293 Tl ctr: inactive

What do the screens show for `Cc1ccc(C)c(C(=O)COC(=O)c2cc([N+](=O)[O-])ccc2NCCO)c1`?
KCNK9 inh: -8.2; KCNQ1 pot: 11; hERG protect: inactive; KCNQ1 block: inactive; KCNK3 block: inactive; KCNK9 inh conf: 59%; Kir21 sel: inactive; HEK293 Tl ctr: inactive

How did C/C=C(\C)C(=O)OC1c2c(ccc3ccc(=O)oc23)OC(C)(C)C1OC(C)=O (stereo not drawn) do in these assays?
KCNK9 inh: inactive; KCNQ1 pot: inactive; hERG protect: inactive; KCNQ1 block: inactive; KCNK3 block: inactive

What do the screens show for `COC(=O)c1c(NS(=O)(=O)c2ccc3ccccc3c2)sc2c1CCCC2`?
KCNK9 inh: inactive; KCNQ1 pot: 33; hERG protect: 17; KCNQ1 block: inactive; KCNK3 block: inactive; KCNK9 inh conf: inactive; Kir21 sel: inactive; HEK293 Tl ctr: inactive

What do the screens show for `O=C(COC(=O)c1cc(S(=O)(=O)N2CCOCC2)ccc1F)NCCc1ccc(F)cc1`?
KCNK3 block: inactive

Results for O=c1ccc2c(o1)/C(=C/C=C(Cl)Cl)CCC2 ?
KCNK9 inh: -12; KCNQ1 pot: inactive; hERG protect: inactive; KCNQ1 block: inactive; KCNK3 block: inactive; KCNK9 inh conf: 42%; Kir21 sel: inactive; HEK293 Tl ctr: 36%

How did CCOC(=O)CC1C(=O)NCCN1c1nc2ccc(C)cn2c(=O)c1/C=C1\SC(=S)N(CC(C)C)C1=O (stereo not drawn) do in these assays?
KCNK9 inh: -9.9; KCNQ1 pot: inactive; hERG protect: inactive; KCNQ1 block: 8; KCNK3 block: inactive; KCNK9 inh conf: 46%; Kir21 sel: 43%; HEK293 Tl ctr: 62%

What do the screens show for `O=C(/C=C/c1ccc(-c2ccccc2[N+](=O)[O-])o1)c1ccco1`?
KCNK9 inh: -12; KCNQ1 pot: inactive; hERG protect: inactive; KCNQ1 block: inactive; KCNK3 block: inactive; KCNK9 inh conf: 56%; Kir21 sel: inactive; HEK293 Tl ctr: 25%

How did O=C(O)c1ccccc1NS(=O)(=O)c1cccc(-n2sc3ccccc3c2=O)c1 do in these assays?
KCNK9 inh: inactive; KCNQ1 pot: 13; hERG protect: inactive; KCNQ1 block: inactive; KCNK3 block: inactive; KCNK9 inh conf: inactive; Kir21 sel: inactive; HEK293 Tl ctr: inactive

Results for CC(=O)Nc1ccc(Nc2cc(C)nc3c(-c4ccccc4)c(C)nn23)cc1 ?
KCNK9 inh: inactive; KCNQ1 pot: inactive; hERG protect: inactive; KCNQ1 block: inactive; KCNK3 block: inactive

What do the screens show for `CC(C)c1nc(C(=O)N2CCCC(N3CCN(c4cccc(Cl)c4)CC3)C2)cs1` (stereo not drawn)?
KCNK9 inh: inactive; KCNQ1 pot: inactive; hERG protect: inactive; KCNQ1 block: inactive; KCNK3 block: inactive; KCNK9 inh conf: inactive; Kir21 sel: inactive; HEK293 Tl ctr: inactive

What do the screens show for `Cc1cc(NC(=S)Nc2ccccc2)ccc1Br`?
KCNK9 inh: inactive; KCNQ1 pot: inactive; hERG protect: inactive; KCNQ1 block: inactive; KCNK3 block: inactive

Results for CCOc1cc(/C=C2\C(=N)N3N=CSC3=NC2=O)ccc1OS(=O)(=O)c1ccccc1 ?
KCNK9 inh: inactive; KCNQ1 pot: inactive; hERG protect: inactive; KCNQ1 block: inactive; KCNK3 block: inactive; KCNK9 inh conf: inactive; Kir21 sel: inactive; HEK293 Tl ctr: inactive

Results for Cc1cccn(Cc2c(F)cccc2Cl)c1=O ?
KCNK9 inh: inactive; KCNQ1 pot: inactive; hERG protect: inactive; KCNQ1 block: inactive; KCNK3 block: inactive

Results for CCCCCCCc1ccc(-c2ccc(O)cc2)nc1 ?
KCNK9 inh: inactive; KCNQ1 pot: inactive; hERG protect: inactive; KCNQ1 block: inactive; KCNK3 block: inactive; KCNK9 inh conf: inactive; Kir21 sel: inactive; HEK293 Tl ctr: inactive

What do the screens show for `COc1cc([N+](=O)[O-])ccc1NC(=S)NNC(=O)c1ccc2c(c1)OCO2`?
KCNK9 inh: inactive; KCNQ1 pot: inactive; hERG protect: inactive; KCNQ1 block: 10; KCNK3 block: inactive; KCNK9 inh conf: inactive; Kir21 sel: inactive; HEK293 Tl ctr: inactive

Results for CCOc1ccc(C(=O)Nc2cc(NC(=O)c3ccc(OCC)c(Cl)c3)cc(C(=O)O)c2)cc1Cl ?
KCNK9 inh: inactive; KCNQ1 pot: inactive; hERG protect: inactive; KCNQ1 block: inactive; KCNK3 block: inactive; KCNK9 inh conf: inactive; Kir21 sel: inactive; HEK293 Tl ctr: inactive

Results for N#Cc1nc(-c2ccc(F)cc2)oc1N1CCC(C(N)=O)CC1 ?
KCNK9 inh: inactive; KCNQ1 pot: inactive; hERG protect: inactive; KCNQ1 block: inactive; KCNK3 block: inactive

Results for Cc1ccc(S(=O)(=O)NC(C(=O)O)c2ccccc2)cc1 (stereo not drawn) ?
KCNK9 inh: inactive; KCNQ1 pot: inactive; hERG protect: inactive; KCNQ1 block: inactive; KCNK3 block: inactive

How did O=C(Nc1cccc(-c2csc(-c3ccccc3)n2)c1)c1cccs1 do in these assays?
KCNK9 inh: -12; KCNQ1 pot: inactive; hERG protect: inactive; KCNQ1 block: inactive; KCNK3 block: inactive; KCNK9 inh conf: 45%; Kir21 sel: inactive; HEK293 Tl ctr: inactive

What do the screens show for `COCc1ccc(C(=O)N2CCCC(C(=O)c3ccc(SC)cc3)C2)o1` (stereo not drawn)?
KCNK9 inh: inactive; KCNQ1 pot: inactive; hERG protect: inactive; KCNQ1 block: inactive; KCNK3 block: inactive; KCNK9 inh conf: inactive; Kir21 sel: inactive; HEK293 Tl ctr: inactive

Results for O=c1nc(SCc2ccc(Cl)cc2)nc(-c2ccccc2)[nH]1 ?
KCNK9 inh: inactive; KCNQ1 pot: inactive; hERG protect: inactive; KCNQ1 block: inactive; KCNK3 block: inactive; KCNK9 inh conf: inactive; Kir21 sel: inactive; HEK293 Tl ctr: inactive

What do the screens show for `Cc1ccc(-c2nnc(N3CCC(C)CC3)c3ccccc23)cc1`?
KCNK9 inh: inactive; KCNQ1 pot: inactive; hERG protect: inactive; KCNQ1 block: inactive; KCNK3 block: inactive

Results for Cn1nc(-c2ccccc2)c(CN2CCN(c3ncccn3)CC2)c1Cl ?
KCNK9 inh: inactive; KCNQ1 pot: inactive; hERG protect: inactive; KCNQ1 block: inactive; KCNK3 block: inactive; KCNK9 inh conf: inactive; Kir21 sel: inactive; HEK293 Tl ctr: inactive
